In article PMC9283735 (Clinical and Translational Science, 2022):
Like-named read-outs stand apart in the source and are kept apart here. *1 amine or outer side, *2 acyl side, *3 side chain or, on linkers, in order; H or OH if unused. Where a SMILES comes first, the peptide text is derived from it. Bridges are numbered along the chain shown (N, C = ends). [ ]: non-standard residue; d: D form. The star is where a group is joined. Orn(4R-OH,5R-OCH2CH2NMe3+) = C[N+](C)(C)CCO[C@@H](N[*:3])[C@H](O)C[C@H](N[*:1])C(=O)[*:2]; pTerphenylCO(4''-OnC5H11) = CCCCCOc1ccc(-c2ccc(-c3ccc(C(=O)*)cc3)cc2)cc1; hTyr(3S-OH,4S-OH) = N[C@H](C(=O)O)[C@H](O)[C@@H](O)c1ccc(O)cc1; Pro(3S-OH,4S-Me) = C[C@H]1CN[C@H](C(=O)O)[C@H]1O; Hyp = O=C(O)[C@@H]1C[C@@H](O)CN1

Columns and labels:
healthy adult subjects [1] = assay: Solicited local reactogenicity symptoms; assay type: in vivo, human; settings: 1 mg or 10 mg single s.c. dose
Method in brief: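 The injection site was evaluated from dosing to day 30: in-unit confinement for 7 days, then follow-up on days 14, 21 and 30 (±1 day). Solicited local symptoms were pain, tenderness, pruritus, ecchymosis, induration/swelling, erythema, nodule and ulceration, each graded mild (1), moderate (2) or severe (3). Subjects were randomized 3:1 to test compound or 5% dextrose placebo. Proportions carry Wilson-score 95% CIs.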

healthy adult subjects [2] = assay type: in vivo, human
Method in brief: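 Unsolicited AEs (volunteered, not pre-specified) were recorded from dosing to final follow-up (day 30), graded 1–3, judged related or unrelated by the study physician, and coded with MedDRA 23.1. Clinical evaluation included ECGs, physical examinations and vital signs on select days. Laboratory tests covered hematology, coagulation, blood chemistry and dipstick urinalysis, run on samples taken after a fast of at least 8 h.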

[3] = Plasma pharmacokinetics after a single s.c. dose; assay type: in vivo, human; settings: 10 mg single s.c. dose, healthy adults; for AUC(0-t): AUC0-last; for AUC(0-t) / Tmax: N = 6; for Tmax: T max
Method in brief: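 Healthy adults aged 18–45 y were randomized 3:1 to a single s.c. injection of the test compound (100 mg/ml formulation with mannitol) or placebo (5% dextrose). Parameters came from noncompartmental analysis (Lambda Z: adjusted r² ≥0.90, span ≥2.0 half-lives, ≥2 points after Tmax).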

[4] = single i.v. doses of 50, 100, 200 and 400 mg, human plasma; cited from earlier work
[5] = rats; cited from earlier work
[6] = monkeys; cited from earlier work
[7] = cohort 1 (1 mg s.c.), of 3 who received rezafungin
[8] = cohort 2 (10 mg s.c.), of 6 who received rezafungin
[9] = human, plasma, sc, 10 mg, geometric mean, NCA
[10] = human, plasma, sc, 10 mg, median, NCA

CCCCCOc1ccc(-c2ccc(-c3ccc(C(=O)N[C@H]4C[C@@H](O)[C@@H](OCC[N+](C)(C)C)NC(=O)[C@@H]5[C@@H](O)[C@@H](C)CN5C(=O)[C@H]([C@@H](C)O)NC(=O)[C@H]([C@H](O)[C@@H](O)c5ccc(O)cc5)NC(=O)[C@@H]5C[C@@H](O)CN5C(=O)[C@H]([C@@H](C)O)NC4=O)cc3)cc2)cc1 [rezafungin] ({pTerphenylCO(4''-OnC5H11)}-[Orn(4R-OH,5R-OCH2CH2NMe3+)]T[Hyp][hTyr(3S-OH,4S-OH)]T[Pro(3S-OH,4S-Me)]; lactam 1-C)
intensity of solicited reactogenicity symptoms (healthy adult subjects [1]): mild to moderate | severe bradycardia, subjects (healthy adult subjects [2]; cohort 1 (1 mg s.c.), asymptomatic, determined not rezafungin-related): single subject | sinus bradycardia (unsolicited AE), % of subjects (healthy adult subjects [2]; [7]): 67% | sinus bradycardia (unsolicited AE), subjects (healthy adult subjects [2]; [7]): 2 | unsolicited AEs deemed related to rezafungin, number of subjects (healthy adult subjects [2]; cohort 2 (10 mg s.c.)): three | unsolicited AEs deemed related to rezafungin, number of AEs (healthy adult subjects [2]; cohort 2 (10 mg s.c.), all mild): Five | increased alanine aminotransferase (unsolicited AE), % of subjects (healthy adult subjects [2]; [8]): 33% | increased alanine aminotransferase (unsolicited AE), subjects (healthy adult subjects [2]; [8]): 2 | exposure period [3]: ~1 month | t 1/2, geometric mean ([3]; plasma, NCA, geometric mean, N = 5): 186.2 h | AUC0-inf, maximum ([3]; plasma, NCA, maximum, N = 5): 53,200 ng*h/ml | CL/F, maximum ([3]; plasma, NCA, maximum, N = 5): 0.344 L/h | V z/F, maximum ([3]; plasma, NCA, maximum, N = 5): 95.6 L | t 1/2, maximum ([3]; plasma, NCA, maximum, N = 5): 219 h | CL/F, minimum ([3]; plasma, NCA, minimum, N = 5): 0.188 L/h | V z/F, minimum ([3]; plasma, NCA, minimum, N = 5): 38.0 L | t 1/2, minimum ([3]; plasma, NCA, minimum, N = 5): 140 h | AUC(0-t) [3, 9]: 32800 ng·h/mL | AUC(0-t) [3, 10]: 32000 ng·h/mL | CL/F ([3]; human, plasma, sc, 10 mg, CL/F (apparent clearance), mean, NCA, N = 5): 4.35 mL/min | CL/F ([3]; human, plasma, sc, 10 mg, CL/F, geometric mean, NCA, N = 5): 4.25 mL/min | CL/F ([3]; human, plasma, sc, 10 mg, CL/F, median, NCA, N = 5): 4.5 mL/min | Tmax [3, 9]: 112 h | Tmax ([3]; human, plasma, sc, 10 mg, mean, NCA): 120 h | Tmax [3, 10]: 144 h | half-life ([3]; human, plasma, sc, 10 mg, t 1/2, median, NCA, median, N = 5): 193 h | T max after start of infusion [4]: ~ 1 h | Total body clearance [4]: ~ 0.2 L/h | bioavailability of s.c. formulation [5]: ≤ 80% | bioavailability of s.c. formulation [6]: ≤ 80%
